Experimental data from different studies.
Compare with care: the assays were run in different laboratories.
Target: Serine/threonine-protein kinase RIO3 (RIOK3, Homo sapiens, UniProt O14730)
Residues used in one study (O14730 1-519): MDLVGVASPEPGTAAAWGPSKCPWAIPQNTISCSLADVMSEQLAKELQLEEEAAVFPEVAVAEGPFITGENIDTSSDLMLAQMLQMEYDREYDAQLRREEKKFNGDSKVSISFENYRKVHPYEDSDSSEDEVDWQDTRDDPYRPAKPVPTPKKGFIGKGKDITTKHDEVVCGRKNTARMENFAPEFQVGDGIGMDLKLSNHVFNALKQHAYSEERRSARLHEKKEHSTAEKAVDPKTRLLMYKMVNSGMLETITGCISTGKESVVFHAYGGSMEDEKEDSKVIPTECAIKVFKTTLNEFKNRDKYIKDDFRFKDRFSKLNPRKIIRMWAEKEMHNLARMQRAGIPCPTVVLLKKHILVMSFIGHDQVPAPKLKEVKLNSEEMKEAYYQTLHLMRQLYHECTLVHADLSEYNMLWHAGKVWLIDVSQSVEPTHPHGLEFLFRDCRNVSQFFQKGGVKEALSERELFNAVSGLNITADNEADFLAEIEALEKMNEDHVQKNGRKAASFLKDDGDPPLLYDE

With `CC(C)(O)c1cncc(-c2nc3ccc(F)cc3n2C2CC2)c1` the remaining binding was 100% (cell-free assay, competition with immobilised ligand; 1 µM).
`CN(c1nccc(-c2cnn3ncccc23)n1)C1CC1` has a remaining binding of 100% (binding; 1 µM).
With `CCCOc1ccc([C@H]2[C@H](C(=O)O)[C@@H](c3ccc4c(c3)OCO4)CN2CC(=O)Nc2c(CC)cccc2CC)cc1` the remaining binding was 100% (cell-free assay, competition with immobilised ligand; 1 µM).
`COc1cnc(Nc2cccc(S(N)(=O)=O)c2)nc1N1CCN(c2ccccc2)C(=O)C1` gave a remaining binding of 57% (binding, competition with immobilised ligand; 1 µM).
The remaining binding of `CN(C)c1ncc(F)c(-c2cnn3ncccc23)n1` is reported as 100% (binding; 1 µM).
The remaining binding of `COc1cnc(Nc2cccc(S(N)(=O)=O)c2)nc1N1CCN(c2ccccc2)CC1` is reported as 91% (binding, competition with immobilised ligand; 1 µM).
With `O=C(c1ccc(Nc2ncc(Cl)c(-c3ccc(Cl)s3)n2)cc1)N1CCC(N2CCCC2)CC1` the remaining binding was 0% (binding, competition with immobilised ligand; 1 µM).
`CN(CCCC(F)(F)F)c1nccc(-c2cnn3ncccc23)n1` has a remaining binding of 100% (binding; 1 µM).
The remaining binding of `C=CC(=O)N1CCC(C(=O)NCC(=O)N2CCN(c3nc(-c4cnc(N)nc4C(F)F)nc(N4CCOCC4)n3)CC2)CC1` is reported as 100% (binding, competition with immobilised ligand; 1 µM).
For `C[C@@H](c1ccc(-n2cnc3c(N)ncnc32)cc1)N1CCc2nn(C)c(Cc3ccccc3)c2C1=O`, the remaining binding was 76% (binding, competition with immobilised ligand; 0.1 µM).
`O=C(NCC1CCOCC1)c1n[nH]cc1NC(=O)c1c(F)cccc1F` gave a remaining binding of 84% (binding, competition with immobilised ligand; 1 µM).
For `C[C@H]1CCN(c2nccc(-c3cnn4ncccc34)n2)C1`, the remaining binding was 100% (binding; 1 µM).
`Cc1cc(NC(=O)c2cccc(S(F)(F)(F)(F)F)c2)cc(-n2ccn3nc(-c4cccnc4)cc23)c1` gave a remaining binding of 85.9% (cell-free assay, competition with immobilised ligand; 1 µM).
`O=C(c1ccc(Nc2nccc(-c3cc4ccccc4s3)n2)cc1)N1CCC(N2CCCC2)CC1` gave a remaining binding of 0.9% (binding, competition with immobilised ligand; 1 µM).
`CO[C@@H](C)c1c(Nc2ccc([C@H](N(C)C(=O)C3CCS(=O)(=O)CC3)C(F)(F)F)cc2)cnc2cc(Cl)nn12` gave a remaining binding of 82% (cell-free assay, competition with immobilised ligand; 1 µM).
`CC1CCCN1c1nccc(-c2cnn3ncccc23)n1` (stereo not shown) has a remaining binding of 100% (binding; 1 µM).
`COc1ccc2c(O[C@@H]3C[C@H]4C(=O)N[C@]5(C(=O)O)CC5/C=C\CCCCC[C@H](NC(=O)OC5CCCC5)C(=O)N4C3)cc(-c3csc(NC(=O)C(C)C)n3)nc2c1C` (stereo partly shown) has a remaining binding of 100% (cell-free assay, competition with immobilised ligand; 1 µM).
For `CCN1CCN(Cc2ccc(C(=O)Nc3ccc(C)c(Oc4ccc5c(c4)CC(=O)N5)c3)cc2C(F)(F)F)CC1`, the remaining binding was 100% (binding, competition with immobilised ligand; 1 µM).
The remaining binding of `N[C@@H]1CCN(c2nccc(-c3cnn4ncccc34)n2)C1` is reported as 100% (binding; 1 µM).
`Cc1cnc(Nc2ccc(C(=O)N3CCC(N4CCCC4)CC3)cc2)nc1-c1cc2ccccc2s1` gave a remaining binding of 0.3% (binding, competition with immobilised ligand; 1 µM).
The remaining binding of `COc1ccnn2ncc(-c3ccnc(N(C)C)n3)c12` is reported as 100% (binding; 1 µM).
For `CC(=O)N1CCC(c2ccc(C(=O)NC(=N)N)cc2C(F)(F)F)CC1`, the remaining binding was 100% (cell-free assay, competition with immobilised ligand; 1 µM).
